Measurements of several laboratories.
Organism: Clostridioides difficile
Read-out: microbial growth

O=C(NCc1nc(-c2ccc(Br)cc2)c[nH]1)[C@H]1CSC(c2ccccn2)=N1
MIC (broth dilution; R20291; 24 h): > 50 mg/L

N#Cc1ccc(Oc2ccc(-c3noc(-c4ccc(O)cc4)n3)cc2)cc1
MIC (broth dilution; ATCC43255; 48 h): 8 to 128 mg/L

O=C(NCc1nc(-c2ccc(Br)cc2)c[nH]1)Nc1nc2ccc(OC(F)(F)F)cc2s1
MIC (broth dilution; R20291; 24 h): 12.5 to 25 mg/L

COCCNc1ccc(-c2nc(-c3ccc(Oc4ccccc4)cc3)no2)cc1
MIC (broth dilution; 48 h): 8 mg/L

O=C(Nc1ncc([N+](=O)[O-])s1)C1CCCCC1
MIC (agar dilution; VPI10463; 18 h): 5.9 µM

Oc1cc(-c2nc(-c3ccc(Oc4ccc(C(F)(F)F)cc4)cc3)no2)cc(F)c1O
MIC (broth dilution; ATCC43255; 48 h): 128 mg/L

Cl.NCCCc1ccc(Oc2ccc(-c3noc(-c4ccc(O)cc4)n3)cc2)cc1
MIC (broth dilution; 48 h): 2 mg/L

Oc1ccc(Oc2ccc(-c3noc(-c4ccc(O)cc4)n3)cc2)cc1
MIC (broth dilution; ATCC43255; 48 h): 8 to 128 mg/L

O=C(O)Cc1ccc(Oc2ccc(-c3noc(-c4ccc(O)cc4)n3)cc2)cc1
MIC (broth dilution; 48 h): 50 mg/L

Cc1ncc([N+](=O)[O-])n1CCO
MIC (broth dilution; 630): > 0.5 mg/L
